ChEMBL document CHEMBL4334445, “Caspase-Dependent Apoptosis in Prostate Cancer Cells and Zebrafish by Corchorusoside C from Streptocaulon juventas” (J Nat Prod, 2019)
Activity calls are given as the source filed them. The calls are words filed in the database; no cut-off is given here.

Experiments:
[1] = Toxicity in 24 hrs post fertilized zebrafish embryo assessed as malformation of spine curvature at 50 uM measured after 24 hrs by microscopic analysis; design: species or system Danio rerio; settings: in vivo
Summary of the method: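 Zebrafish embryos raised in an automated housing system at 28 °C to 24 hpf, then exposed for 24 h to test agent at 50 μM in vehicle (1% DMSO in water). Digoxin and cycloheximide at 50 μM served as positive controls, with an untreated control. Morphology was then inspected and photographed by light microscopy.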

[2] = molecular target: Sodium/potassium-transporting ATPase (Homo sapiens) (UniProt P05023+P14415+P05026+P50993+P54709+P13637+Q13733+P54710); assay: Inhibition of Na+/K+ ATPase pump in human DU145 cells assessed as increase in intracellular calcium level at 50 uM measured after 5 hrs by Fura-2/AM dye based fluorescence assay; assay type: cell-based
Summary of the method: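 DU-145 cells at 1×10^4 per well treated 5 h (0–50 μM), DMSO/water negative control; medium removed, loaded with 5 μM fura-2 AM then 2.5 mM probenecid; intracellular Ca2+ from emission 510 nm ratio at 340/380 nm excitation; two independent experiments.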

HeLa = assay: Cytotoxicity against human HeLa cells assessed as reduction in cell viability measured after 72 hrs by SRB assay; assay type: functional, cell-based
DU-145 [3] = assay: Cytotoxicity against human DU145 cells assessed as reduction in cell viability measured after 72 hrs by SRB assay; assay type: functional, cell-based
MCF7 = assay: Cytotoxicity against human MCF7 cells assessed as reduction in cell viability measured after 72 hrs by SRB assay; assay type: functional, cell-based
DU-145 [4] = assay: Decrease in IKKbeta expression in human DU145 cells measured after 12 hrs by Western blot analysis; assay type: functional, cell-based
Summary of the method: (§1)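 DU-145 cells in DMEM treated 0.05–50 μM for 12 h, DMSO/water vehicle control; lysates quantified by BCA, 20 μg protein on 10% Bis-Tris SDS-PAGE, transferred to PVDF, blocked with 3% BSA, primary antibody overnight, secondary 1 h, chemiluminescent detection, band densitometry; three independent assays, one-way ANOVA with Dunnett's test.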

DU-145 [5] = assay: Cell cycle arrest in human DU145 cells assessed as decrease in G1 phase population at 0.005 to 5 uM after 24 hrs by RNase/propidium iodide staining based FACScalibur flow cytometry analysis; assay type: functional
Summary of the method: (§2)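 DU-145 cells in 6-cm plates treated 0.005–5 μM for 24 h; trypsinised, fixed in 70% ethanol, RNase incubation 1 h at 37 °C, propidium iodide stained; flow cytometry, excitation 488 nm, emission 617 nm; percentage of cells per phase vs control; two independent experiments.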

Danio rerio [6] = organism: Danio rerio; assay: Effect on NF-KappaB p50 expression in zebrafish at 0.6 to 15 uM by Western blot analysis; assay type: functional, organism-based
Summary of the method: (§3)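 Zebrafish larvae at 72 hpf exposed for 3 h to a range of concentrations, frozen on dry ice and homogenised; BCA protein assay, 20 μg on 10% Bis-Tris SDS-PAGE, PVDF transfer, 3% BSA block, primary antibody overnight, secondary 1 h, chemiluminescent detection, densitometry.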

DU-145 [7] = assay: Cytotoxicity against human DU145 cells assessed as reduction in cell viability measured after 48 hrs by SRB assay; assay type: functional, cell-based; settings: DU-145, 48 h
Summary of the method: (§4)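 DU-145 cells seeded at 5×10^4 cells/mL, compound 30–3×10^-4 μM for 24 or 48 h at 37 °C, 5% CO2; TCA fixation, 0.4% SRB staining, Tris-base solubilisation, absorbance 515 nm; timed IC50 by non-linear regression.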

[8] = Toxicity in zebrafish assessed as effect on intracellular calcium level at 50 uM measured after 5 hrs by Fura-2/AM dye based fluorescence assay; assay type: cell-based, Danio rerio; settings: in vivo
DU-145 [9] = assay: Induction of morphological changes in human DU145 cells assessed as apoptotic cell death at 0.003 to 0.3 uM measured upto 72 hrs by microscopic analysis; assay type: functional, cell-based
DU-145 [10] = assay: Induction of apoptosis in human DU145 cells assessed as cell shrinkage at 0.003 to 0.3 uM measured upto 72 hrs by microscopic analysis; assay type: functional, cell-based
[11] = Toxicity in 24 hrs post fertilized zebrafish embryo assessed as effect on tail development at 50 uM measured after 24 hrs by microscopic analysis; design: species or system Danio rerio; settings: in vivo
Summary of the method: (§5)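 Embryos raised at 28 °C to 24 hpf, then exposed to 50 μM in 1% DMSO in water (vehicle control) for 24 h; larvae examined and photographed by light microscopy for developmental morphology.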

[12] = Toxicity in 24 hrs post fertilized zebrafish embryo assessed as effect on heart development at 50 uM measured after 24 hrs by microscopic analysis; design: species or system Danio rerio; settings: in vivo; summary of the method: as §5
PC-3 = assay: Cytotoxicity against human PC3 cells assessed as reduction in cell viability measured after 72 hrs by SRB assay; assay type: functional, cell-based
DU-145 [13] = assay: Induction of apoptosis in human DU145 cells assessed as cell detachment from monolayer surface at 0.003 to 0.3 uM measured upto 72 hrs by microscopic analysis; assay type: functional, cell-based
[14] = Toxicity in 24 hrs post fertilized zebrafish embryo assessed as effect on brain development at 50 uM measured after 24 hrs by microscopic analysis; design: species or system Danio rerio; settings: in vivo; summary of the method: as §5
Danio rerio [15] = organism: Danio rerio; assay: Effect on caspase 7 level in zebrafish at 0.6 to 15 uM by Western blot analysis; assay type: functional, organism-based; summary of the method: as §3
[16] = Toxicity in 24 hrs post fertilized zebrafish embryo assessed as effect on vasculature at 50 uM measured after 24 hrs by microscopic analysis; design: species or system Danio rerio; settings: in vivo; summary of the method: as §5
DU-145 [17] = assay: Decrease in NF-KappaB p50 subunit expression in human DU145 cells at 0.05 to 50 uM measured after 12 hrs by Western blot analysis; assay type: functional, cell-based; summary of the method: as §1
DU-145 [18] = assay: Induction of apoptosis in human DU145 cells assessed as increase in apoptotic cells at 0.003 to 0.3 uM measured upto 72 hrs by microscopic analysis; assay type: functional, cell-based
DU-145 [19] = assay: Cell cycle arrest in human DU145 cells assessed as increase in sub-G1 phase population at 0.005 to 5 uM after 24 hrs by RNase/propidium iodide staining based FACScalibur flow cytometry analysis; assay type: functional; summary of the method: as §2
DU-145 [20] = assay: Cytotoxicity against human DU145 cells assessed as reduction in cell viability measured after 24 hrs by SRB assay; assay type: functional, cell-based; settings: DU-145, 24 h; summary of the method: as §4
DU-145 [21] = assay: Induction of apoptosis in human DU145 cells assessed as decrease in number of cells at 0.003 to 0.3 uM measured upto 72 hrs by microscopic analysis; assay type: functional, cell-based
DU-145 [22] = assay: Induction of apoptosis in human DU145 cells assessed as increase in PARP1 protein expression at 5 to 50 uM measured after 12 hrs by Western blot analysis; assay type: functional, cell-based; summary of the method: as §1
Danio rerio [23] = organism: Danio rerio; assay: Downregulation of NF-kappaB p65 expression in zebrafish at 0.6 to 15 uM by Western blot analysis; assay type: functional, organism-based; summary of the method: as §3
DU-145 [24] = assay: Induction of ROS generation in human DU145 cells at 0.5 to 50 uM measured after 5 hrs by DCFHDA probe based fluorescence assay; assay type: functional, cell-based
Summary of the method: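 DU-145 cells seeded at 5×10^4/mL, treated 0.5–50 μM, incubated at 37 °C for 5 h; DCFH-DA 10 μM added; fluorescence at excitation 485 / emission 530 nm vs DMSO control; triplicate, two independent experiments, one-way ANOVA with Dunnett's test.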

Danio rerio [25] = organism: Danio rerio; assay: Increase in caspase 3 level in zebrafish at 0.6 to 15 uM by Western blot analysis; assay type: functional, organism-based; summary of the method: as §3
DU-145 [26] = assay: Induction of apoptosis in human DU145 cells assessed assessed as increase in caspase 7 expression at 0.05 to 50 uM after 12 hrs by Western blot analysis; assay type: functional, cell-based; summary of the method: as §1
Danio rerio [27] = organism: Danio rerio; assay: Effect on IKKbeta expression in zebrafish at 0.6 to 15 uM by Western blot analysis; assay type: functional, organism-based; summary of the method: as §3
DU-145 [28] = assay: Induction of apoptosis in human DU145 cells assessed assessed as increase in caspase 3 expression at 0.05 to 50 uM after 12 hrs by Western blot analysis; assay type: functional, cell-based; summary of the method: as §1
MDA-MB-231 = assay: Cytotoxicity against human MDA-MB-231 cells assessed as reduction in cell viability measured after 72 hrs by SRB assay; assay type: functional, cell-based; settings: MDA-MB-231, 72 h
DU-145 [29] = assay: Induction of apoptosis in human DU145 cells assessed assessed as caspase 3/7 activity after 5 hrs by caspase-Glo 3/7 reagent based luminescence assay; assay type: functional, cell-based
Summary of the method: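 DU-145 cells at 1×10^4 per well treated 0.08–8 μM for 5 h, DMSO/water vehicle; Caspase-Glo 3/7 reagent added, 2 h incubation, luminescence read; three independent assays, one-way ANOVA with Dunnett's test.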

[30] = Toxicity in 24 hrs post fertilized zebrafish embryo assessed as effect on gut development at 50 uM measured after 24 hrs by microscopic analysis; design: species or system Danio rerio; settings: in vivo; summary of the method: as §5
[31] = Selectivity index, ratio of IC50 for human CCD-112CoN cells to IC50 for human HT-29 cells
DU-145 [32] = assay: Induction of apoptosis in human DU145 cells assessed as reduction in Bcl2 protein expression at 5 to 50 uM measured after 12 hrs by Western blot analysis; assay type: functional, cell-based; summary of the method: as §1
[33] = Cytotoxicity against human CCD-112CoN cells assessed as reduction in cell viability measured after 72 hrs by SRB assay; assay type: cell-based
Danio rerio [34] = organism: Danio rerio; assay: Downregulation of IKKalpha expression in zebrafish at 0.6 to 15 uM by Western blot analysis; assay type: functional, organism-based; summary of the method: as §3
DU-145 [35] = assay: Decrease in ICAM1 expression in human DU145 cells after 12 hrs by Western blot analysis; assay type: functional, cell-based; summary of the method: as §1
DU-145 [36] = assay: Decrease in IKK alpha expression in human DU145 cells measured after 12 hrs by Western blot analysis; assay type: functional, cell-based; summary of the method: as §1
HT-29 = assay: Cytotoxicity against human HT-29 cells assessed as reduction in cell viability measured after 72 hrs by SRB assay; assay type: functional, cell-based
DU-145 [37] = assay: Decrease in NF-KappaB p65 subunit expression in human DU145 cells at 0.05 to 50 uM measured after 12 hrs by Western blot analysis; assay type: functional, cell-based; summary of the method: as §1
[38] = Toxicity in 24 hrs post fertilized zebrafish embryo assessed as effect on trunk development at 50 uM measured after 24 hrs by microscopic analysis; design: species or system Danio rerio; settings: in vivo; summary of the method: as §5
DU-145 [39] = assay: Induction of mitochondrial membrane potential loss in human DU145 cells after 2 hrs by JC1 staining based fluorescence assay; assay type: functional, cell-based; settings: DU-145, 2 h

Structure (SMILES): C[C@H]1O[C@@H](O[C@H]2[C@@H](O)C[C@H](O[C@H]3[C@@H](O)C[C@H](O[C@H]4CC[C@@]5(C)[C@H](CC[C@@H]6[C@@H]5C[C@@H](O)[C@]5(C)[C@@H](C7=CC(=O)OC7)CC[C@]65O)C4)O[C@@H]3C)O[C@@H]2C)C[C@H](O)[C@@H]1O [DIGOXIN]
- Activity [1]: Toxic
- inhibition [2]: Active

Structure (SMILES): C[C@H]1O[C@@H](O[C@H]2CC[C@]3(C)[C@H]4CC[C@]5(C)[C@@H](C6=CC(=O)OC6)CC[C@]5(O)[C@@H]4CC[C@]3(O)C2)C[C@H](O)[C@@H]1O[C@@H]1O[C@H](CO)[C@@H](O)[C@H](O)[C@H]1O
- Activity (HeLa): Dose-dependent effect
- IC50 (HeLa): 190 nM
- Activity (DU-145 [3]): Dose-dependent effect
- IC50 (DU-145 [3]; DU-145, 72 h): 80 nM
- Activity (MCF7): Dose-dependent effect
- IC50 (MCF7; MCF7, 72 h): 100 nM
- inhibition (DU-145 [4]): Dose-dependent effect
- Activity (DU-145 [5]): Active
- Activity (Danio rerio [6]): inactive
- IC50 (DU-145 [7]): 1200 nM
- Activity [8]: Non-Toxic
- Activity (DU-145 [9]): Active
- Activity (DU-145 [10]): Active
- Activity [11]: Non-Toxic
- Activity [12]: Non-Toxic
- Activity (PC-3): Dose-dependent effect
- IC50 (PC-3; PC-3, 72 h): 200 nM
- Activity (DU-145 [13]): Active
- Activity [14]: Non-Toxic
- Activity (Danio rerio [15]): inactive
- Activity [16]: Non-Toxic
- inhibition (DU-145 [17]): Active
- Activity (DU-145 [18]): Active
- Activity (DU-145 [19]): Active
- inhibition [2]: Active
- IC50 (DU-145 [20]): 11200 nM
- Activity (DU-145 [21]): Active
- Activity (DU-145 [22]): Active
- Activity (Danio rerio [23]): Active
- Activity (DU-145 [24]): Active
- Activity (Danio rerio [25]): Active
- Activity (DU-145 [26]): Active
- Activity (Danio rerio [27]): inactive
- Activity (DU-145 [28]): Active
- IC50 (MDA-MB-231): 200 nM
- Activity (DU-145 [29]): Dose-dependent effect
- Activity [30]: Non-Toxic
- Ratio IC50 [31]: 22.5
- Activity (DU-145 [32]): Active
- IC50 [33]: 2700 nM
- Activity (Danio rerio [34]): Active
- Activity (DU-145 [35]): Dose-dependent effect
- inhibition (DU-145 [36]): Dose-dependent effect
- Activity (HT-29): Dose-dependent effect
- IC50 (HT-29; HT-29, 72 h): 120 nM
- inhibition (DU-145 [37]): Active
- Activity [38]: Non-Toxic
- IC50 (DU-145 [39]): 300 nM
